Each structure is given as a SMILES string.

The series can be described thus: Toxicity liver stage against HepG2, at 10uM. The format is cell-based. On the set-up: test concentration 10 uM, cell line HepG2-A16-CD81EGFP. The settings on record: human, HepG2-A16-CD81EGFP cells; read-out: INHIBITION
The essentials:
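Uninfected HepG2-A16-CD81EGFP cells, 3 × 10^3 per well, 1536-well, plated on prespotted compound at 10 μM final, parasite-free screening media added to match infected plates; puromycin 10 μM positive, DMSO 0.5% negative; run in parallel with 48 h PbLuc assay at 37 °C, 5% CO2; viability by CellTiter-Glo luminescence, normalized to controls.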

Regarding `COCC(=O)N1CCN(c2ncnc3cccc(F)c23)CC1`, the cytotoxicity at 10 µM came out at 6.37%.
The same measure for `Cn1ncnc1CNC(=O)N(CCCO)C1CCc2ccccc21` (stereo not drawn): -5.95%; for `Cc1ncsc1C(=O)OCC1CCN(c2ccccc2)C1` (stereo not drawn): 27.5%.
Take `CCn1cnnc1CN(C)C(=O)c1cc(COc2cccc(F)c2)[nH]n1`: the cytotoxicity at 10 µM was 12.3%.
For the compound `Cc1ccc(-c2nnc(CN3CCc4nn(C)c(=O)cc4C3)o2)cc1`, the cytotoxicity at 10 µM was -23.4%.
On to `COc1ccc(C(=O)NCCN(C)C)c(I)c1`, for which the cytotoxicity at 10 µM was -1.93%.
The same measure for `COc1ccc(NC(=O)c2ccccc2NCc2ncnn2C)cc1`: 2.06%; for `O=C(c1ccncc1)N1CCC2(COc3ncccc3S(=O)(=O)N2)C1` (stereo not drawn): 9.62%.
In the case of `CCc1nccn1C1CCCN(C(=O)c2cnc3onc(C)c3c2)C1` (stereo not drawn) it was -15.9%.
Turning to `Cc1ccc(OC2(C(=O)O)CCN(C(=O)CCc3ccco3)CC2)cc1`, the cytotoxicity at 10 µM was -8.06%.
For the compound `Cn1ccnc1CN1CCN2C[C@H](Oc3ccccc3)C[C@H]2C1`, the cytotoxicity at 10 µM was found to be 7.14%.
For `NC(=O)C1CCN(C(=O)c2cccc(OCc3cscn3)c2)CC1`, the cytotoxicity at 10 µM is -15.5%.
As to `CCCc1nnc2sc(-c3cc(C(C)C)n[nH]3)nn12`, the cytotoxicity at 10 µM was 17.7%.
As for `O=C1CCc2cc(S(=O)(=O)NCc3cc4n(n3)CCNC4)ccc2N1`, the cytotoxicity at 10 µM was 3.28%.
In the case of `NC(=O)C1CCCN(C(=O)c2cccc(OCc3cscn3)c2)C1` (stereo not drawn) it was -7.98%.
As to `CC(C)C(Sc1nccn1C1CC1)C(=O)NCc1cccnc1` (stereo not drawn), the cytotoxicity at 10 µM is -5.83%.
In the case of `CC[C@@H]1N(Cc2ccncc2)CCC[C@]12CCC(=O)N2CCOC` it was 11.5%.
Consider `COc1cccc(-c2noc(C3CCN(Cc4cn(C)nc4C)C3)n2)c1` (stereo not drawn), for which the cytotoxicity at 10 µM was determined as 11.4%.
Regarding `CCc1nc(C)c(C2CC(=O)Nc3c2c(-c2cccnc2)nn3C)[nH]1` (stereo not drawn), the cytotoxicity at 10 µM is -8.13%.
With `O=C(Cc1ccc2c(c1)CCC2)N1CCCC1Cn1cccn1` (stereo not drawn), the cytotoxicity at 10 µM was -139%.
In the case of `c1ccc2c(c1)COC1(CCCCC1)N2`, the cytotoxicity at 10 µM is -11.1%.
Turning to `CCOC(=O)CNC(=O)NCc1cccn1Cc1ccc(F)cc1`, the cytotoxicity at 10 µM came out at 11.6%.
For `CC(Nc1ncnc2c1CCNC2)c1ccc2c(c1)CCCC2` (stereo not drawn), the cytotoxicity at 10 µM turned out to be 42%.
With `Cc1cnn(CC2CN(CCCS(C)(=O)=O)CCO2)c1` (stereo not drawn), the cytotoxicity at 10 µM was -2.45%.
Consider `Cc1nn(C)c(C)c1C1CCCN1CCOc1ccccc1C#N` (stereo not drawn), for which the cytotoxicity at 10 µM was found to be 8.13%.
For the compound `CC(C)(C)c1noc(OCC(=O)NC2CCCC2)n1`, the cytotoxicity at 10 µM came to 2.68%.
`CC(NC(=O)N1CCN(c2ccccc2O)CC1)c1nncn1C` (stereo not drawn): the cytotoxicity at 10 µM was -6.01%.
The same measure for `CCS(=O)(=O)N1CCCCC1c1nc(C(C)C)no1` (stereo not drawn): 13.6%; for `CCN(CCn1cccn1)C(=O)CN1C(=O)OC[C@@H]1c1ccccc1`: -12.1%; for `CCC(=O)Nc1cc(Br)cnc1OCC(F)(F)F`: -1.24%.
In the case of `CCc1nnc2n1CCN(C(=O)c1cc3cc(C)ccc3[nH]1)C2`, the cytotoxicity at 10 µM was determined as 0.893%.
As to `CCC(=O)N1CCC(NC2CCCC2)C1` (stereo not drawn), the cytotoxicity at 10 µM is -4.26%.
Take `CN1CC(=O)N(c2ccccc2)CC12CCN(S(C)(=O)=O)C2` (stereo not drawn): the cytotoxicity at 10 µM is -75.7%.
On to `O=C1NCCCC12CCN(Cc1ccc(-c3ccccc3)s1)C2` (stereo not drawn), for which the cytotoxicity at 10 µM worked out at 16.9%.
As for `Cn1ccc2cc(C(=O)NC3CCS(=O)(=O)C3)ccc21` (stereo not drawn), the cytotoxicity at 10 µM came to 0.979%.
With `CCN(CC)C(=O)CNS(=O)(=O)c1cc(Br)ccc1F`, the cytotoxicity at 10 µM was -45.9%.
Regarding `COc1ccc(-c2n[nH]cc2C2SCC(=O)Nc3[nH]ncc32)cc1` (stereo not drawn), the cytotoxicity at 10 µM was -1.33%.
Turning to `O=C(c1cccc2ncccc12)N1CCCN(c2cccnn2)CC1`, the cytotoxicity at 10 µM was -2.08%.
Regarding `CC(C)[C@H]1CN(Cc2c[nH]cn2)C[C@@H]1NC(=O)CC1CCC1`, the cytotoxicity at 10 µM is -39%.
With `c1cn(Cc2nnc(C3CCN(c4nccs4)CC3)n2C2CC2)cn1`, the cytotoxicity at 10 µM is -7.6%.
As to `COCC(=O)N1CCCC1c1cccc(Nc2ncc(C)s2)n1` (stereo not drawn), the cytotoxicity at 10 µM was -17%.
Take `O=C(O)[C@@H]1CN(C(=O)c2ccc(F)c(F)c2)C[C@H]1c1cccc(F)c1`: the cytotoxicity at 10 µM is -113%.
Consider `COc1cc(N2CCC3(CCCN(C(=O)c4cccnc4)C3)C2)ncn1` (stereo not drawn), for which the cytotoxicity at 10 µM was -149%.
With `Cc1cnn(CC2CCCN2C(=O)c2c(F)cccc2Cl)c1` (stereo not drawn), the cytotoxicity at 10 µM was -29.1%.
For `CC(C1CCN(Cc2c(Cl)cncc2Cl)CC1)N1CCN(C)CC1` (stereo not drawn), the cytotoxicity at 10 µM was -12.2%.
`CNC(=O)NC(=O)C(C)N1CCN(c2ccc(C#N)cc2F)CC1` (stereo not drawn): the cytotoxicity at 10 µM is 2.83%.
For `CN(C)c1ccc(NC(=O)NCC2CCOC2)cn1` (stereo not drawn), the cytotoxicity at 10 µM was -6.8%.
In the case of `Cc1nc(C)n(CC2CN(CCCOc3ccccc3)CCO2)n1` (stereo not drawn) it was -0.924%.
With `CCC(=O)N1CSCC1C(=O)N(C)CCc1ccccc1` (stereo not drawn), the cytotoxicity at 10 µM is 19.5%.
Consider `O=C(Cc1ccc2c(c1)OCCO2)NCCc1nnc2n1CCC2`, for which the cytotoxicity at 10 µM is -9.78%.
The same measure for `Cc1cnn(CC2CCCN2CCCc2nc3ccccc3o2)c1` (stereo not drawn): -6.19%; for `COC1CCN(C(=O)CC2CCCC2)CC(=O)N(C)c2ccccc21` (stereo not drawn): -3.09%.
As to `CN(C(=O)Nc1nncs1)C1CCN(c2ccccc2Cl)C1=O` (stereo not drawn), the cytotoxicity at 10 µM was -7.04%.
In the case of `CCN(CC(=O)Nc1cc(Cl)ccc1C)C(=O)c1ccncc1` it was -1.73%.
In the case of `Cc1nn(C)cc1CN(C)C(=O)c1cnccn1`, the cytotoxicity at 10 µM is -5.2%.
In the case of `O=C1CCCCN1CSc1nnnn1-c1ccc(Cl)cc1`, the cytotoxicity at 10 µM was -48.4%.
In the case of `CC(=O)N1CCCc2ccc(S(=O)(=O)N3CCCCC3C)cc21` (stereo not drawn) it was -15.1%.
The same measure for `CNc1nc(C(=O)N2CCN(c3ccc(Cl)c(Cl)c3)CC2)cs1`: 13.9%.
Consider `O=C(c1ccccc1C1CCNC1)N1CCC(N2CCC(O)CC2)CC1` (stereo not drawn), for which the cytotoxicity at 10 µM was -8.3%.
As for `CCOC(=O)CNc1nc(C(C)(C)C)nc2c1cnn2C`, the cytotoxicity at 10 µM is -12.8%.
For `Cc1nc[nH]c1-c1nccn1CCN1CCCOC1=O`, the cytotoxicity at 10 µM was -2.32%.
In the case of `CC(C)N(Cc1cccc(Cl)c1)Cc1nnsc1Cl` it was 2.56%.
On to `COC(=O)c1ccc(S(=O)(=O)NCC(O)c2sccc2C)cc1` (stereo not drawn), for which the cytotoxicity at 10 µM was 2.16%.
On to `Cc1cn2c(n1)CCC(NC(=O)c1ccc(CS(C)(=O)=O)cc1)C2` (stereo not drawn), for which the cytotoxicity at 10 µM is -2.19%.
For the compound `O=C(NCc1cccnc1N1CCc2ccccc2C1)c1cc(=O)[nH][nH]1`, the cytotoxicity at 10 µM came to 6.99%.
In the case of `O=c1c(NCCNCCO)c(N2CCN(c3ccccc3)CC2)c1=O`, the cytotoxicity at 10 µM was -7.76%.
In the case of `CNC(=O)C1CCN(Cc2cc3c(cc2O)CCC3)CC1` it was 4.83%; in that of `COCCCS(=O)(=O)N1CCN(Cc2cccn2C)CC1`, -9.53%; in that of `COc1cccc(C(=O)NCCCN2CCc3ccccc3C2)c1OC`, 6.67%.
`CCOC(=O)[C@H]1CNC[C@@H]1C(=O)OCC`: the cytotoxicity at 10 µM was 6.1%.
Regarding `NC(=O)c1nnn(-c2ccc(Cl)cc2)n1`, the cytotoxicity at 10 µM worked out at 8.99%.
The same measure for `CCOc1ccc(C(=O)CC(SC2CCCCC2)C(=O)O)cc1` (stereo not drawn): 6.73%; for `CC(C)(C)OC(=O)N1CCC(C(=O)NCc2cc3ccccc3[nH]2)C1` (stereo not drawn): 2.34%.
As to `Cc1cc(NC(=O)Cn2ccc(=O)c3ccccc32)[nH]n1`, the cytotoxicity at 10 µM was -146%.
Regarding `CCOC(=O)CN(CC(F)(F)F)C(=O)c1nc(C)n2ccccc12`, the cytotoxicity at 10 µM was -20.9%.
Consider `Cn1ncc2c(N3CCS(=O)(=O)CC3)nc(C3CCCC3)nc21`, for which the cytotoxicity at 10 µM is -1.31%.
As to `CN1CCc2[nH]cnc2C12CCN(C(=O)CCc1cccs1)CC2`, the cytotoxicity at 10 µM is -1.19%.
The same measure for `Cc1nn(CC(=O)N2CCC(Nc3cccnn3)CC2)c(C)c1Cl`: -12%; for `Cc1ccc2c(CC(=O)N3C[C@@H](O)[C@H](N(C)C)C3)coc2c1`: 10.4%.
With `CC(C)(C)c1ncc(C(=O)NCCn2ccnc2)s1`, the cytotoxicity at 10 µM is 3.39%.
In the case of `Cc1ccc(C(=O)N2CCO[C@H]3[C@H](OCc4ccccn4)CC[C@@H]32)o1` it was -148%; in that of `CC1CN(Cc2noc(C3CC3)n2)CCN1Cc1nccn1C` (stereo not drawn), -10%.
For the compound `Cc1ccnc(NC(=O)C2CCN(CCCc3cn[nH]c3)CC2)c1`, the cytotoxicity at 10 µM is -49%.
The same measure for `CC(C)(C)n1nc(C(=O)NC2CCN(CC(N)=O)CC2)cc1C1CC1`: 0.196%; for `Cc1cccc(OCCSCCn2nc3ccccn3c2=O)c1`: 6.47%.
Regarding `O=C(NCCN1CCOCC1)NCc1cccnc1-n1cccn1`, the cytotoxicity at 10 µM was -2.22%.
As for `CN(C)C(=O)CN1C[C@@H]2OCCN(c3ncc(F)cn3)[C@@H]2C1`, the cytotoxicity at 10 µM is -0.756%.
`c1cncc(CN2CCn3c(Cn4cncn4)cnc3C2)c1`: the cytotoxicity at 10 µM is -70.9%.
Consider `CC(C)N1CCC(N2CCN(C3CCCCC3)CC2CCO)CC1` (stereo not drawn), for which the cytotoxicity at 10 µM was -9.63%.
`CCn1cnnc1CNC(=O)c1cc(Cl)c(I)cc1OC`: the cytotoxicity at 10 µM was -14.4%.
The same measure for `CCCNC(=O)N1CCc2ccc(S(=O)(=O)N3CCN(C)CC3)cc2C1`: -10%.
Regarding `Cc1noc2ncc(S(=O)(=O)N3CCCC(C)(C)CC3)cc12`, the cytotoxicity at 10 µM came to 8.88%.
Regarding `CSCC(C)NCc1ccc2[nH]c(C)c(C)c2c1` (stereo not drawn), the cytotoxicity at 10 µM is -0.369%.
In the case of `Cc1cc(CNC2CCc3nc(C(C)C)nn3C2)on1` (stereo not drawn), the cytotoxicity at 10 µM came out at 7.61%.
Regarding `CCc1ccccc1CN1CC[C@@H](NC(=O)c2cccnc2)[C@H](O)C1`, the cytotoxicity at 10 µM is -9.67%.
With `O=C(c1cc(F)ccc1O)N1CCN(C(=O)C2CCC2)CC1`, the cytotoxicity at 10 µM is 1.22%.
Regarding `Cn1ncc2c1NC(=O)CC2c1ccc(F)cc1` (stereo not drawn), the cytotoxicity at 10 µM was determined as 4.63%.
Consider `CCN(Cc1ccco1)C(=O)NCC(C)N1CCc2sccc2C1` (stereo not drawn), for which the cytotoxicity at 10 µM worked out at 9.08%.

For the origin of these results see ChEMBL document CHEMBL4513216, “Probing the Open Global Health Chemical Diversity Library for Multistage-Active Starting Points for Next-Generation Antimalarials” (ACS Infect Dis, 2020).
